Measured values from ChEMBL document CHEMBL3352430, “4-Aminopyridyl-based CYP51 inhibitors as anti-Trypanosoma cruzi drug leads with improved pharmacokinetic profile and in vivo potency” (J Med Chem, 2014).
pEC50, pKd: −log10 of the molar value. Active and inactive are the calls of the source. The rule behind the calls is not given here.

Key:
Intestine [1] = assay: Drug uptake in mouse intestine at 50 mg/kg, po in 20% HP-beta-CD measured at 8 hrs post dose; assay type: ADME, organism-based; set-up: dose 50 mg/kg, route oral; conditions: in vivo
Procedure, shortened: (§1)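 Female Swiss Webster mice, 8 weeks old, given a single 50 mg/kg oral gavage dose in 20% HPβCD or 20% Kolliphor. Tissues taken from three mice at 2 and 8 h post dose. Homogenized by probe sonication in PBS (1:4 w/v), protein precipitated with acetonitrile, and compound measured by LC-MS/MS in μM.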

Liver [2] = assay: Drug uptake in mouse liver at 50 mg/kg, po in 20% Kolliphor measured at 8 hrs post dose; assay type: ADME, organism-based; set-up: dose 50 mg/kg, route oral; conditions: in vivo; procedure, shortened: as §1
Lung [3] = assay: Drug uptake in mouse lung at 50 mg/kg, po in 20% Kolliphor measured at 8 hrs post dose; assay type: ADME, organism-based; set-up: dose 50 mg/kg, route oral; conditions: in vivo; procedure, shortened: as §1
Heart [4] = assay: Drug uptake in mouse heart at 50 mg/kg, po in 20% Kolliphor measured at 8 hrs post dose; assay type: ADME, organism-based; set-up: dose 50 mg/kg, route oral; conditions: in vivo; procedure, shortened: as §1
[5] = Drug uptake in mouse fat at 50 mg/kg, po in 20% Kolliphor measured at 8 hrs post dose; assay type: ADME, organism-based, Adipose tissue; set-up: dose 50 mg/kg, route oral; conditions: in vivo; procedure, shortened: as §1
[6] = Drug uptake in mouse skeletal muscle at 50 mg/kg, po in 20% Kolliphor measured at 8 hrs post dose; assay type: ADME, organism-based, Muscle tissue; set-up: dose 50 mg/kg, route oral; conditions: in vivo; procedure, shortened: as §1
Liver [7] = assay: Drug uptake in mouse liver at 50 mg/kg, po in 20% HP-beta-CD measured at 8 hrs post dose; assay type: ADME, organism-based; set-up: dose 50 mg/kg, route oral; conditions: in vivo; procedure, shortened: as §1
Lung [8] = assay: Drug uptake in mouse lung at 50 mg/kg, po in 20% HP-beta-CD measured at 8 hrs post dose; assay type: ADME, organism-based; set-up: dose 50 mg/kg, route oral; conditions: in vivo; procedure, shortened: as §1
Heart [9] = assay: Drug uptake in mouse heart at 50 mg/kg, po in 20% HP-beta-CD measured at 8 hrs post dose; assay type: ADME, organism-based; set-up: dose 50 mg/kg, route oral; conditions: in vivo; procedure, shortened: as §1
[10] = Drug uptake in mouse fat at 50 mg/kg, po in 20% HP-beta-CD measured at 8 hrs post dose; assay type: ADME, organism-based, Adipose tissue; set-up: dose 50 mg/kg, route oral; conditions: in vivo; procedure, shortened: as §1
[11] = Drug uptake in mouse skeletal muscle at 50 mg/kg, po in 20% HP-beta-CD measured at 8 hrs post dose; assay type: ADME, organism-based, Muscle tissue; set-up: dose 50 mg/kg, route oral; conditions: in vivo; procedure, shortened: as §1
Trypanosoma cruzi [12] = assay: Antitrypanosomal activity against Trypanosoma cruzi Y luc infected in mouse assessed as inhibition of parasitemia at 50 mg/kg, po bid in 20% HP-beta-CD administered for 4 consecutive days starting on day 3 of infection measured on day 7 post infection relative to vehicle-treated control; assay type: functional, organism-based; set-up: dose 50 mg/kg
Procedure, shortened: (§2)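 Female Swiss Webster mice, 8 weeks old, infected ip with 10^5 T. cruzi Y luc trypomastigotes. Only mice with detectable luminescence on day 3 were treated. Compound given by oral gavage bid for four days, as a suspension in 20% HPβCD or a solution in 20% Kolliphor, five mice per group. Vehicle group and benznidazole 50 mg/kg served as controls. On day 7, mice were injected ip with 150 mg/kg d-luciferin and imaged after 5 min under isoflurane. Percent inhibition calculated against untreated mice; two-tailed paired t test.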

Trypanosoma cruzi [13] = assay: Antitrypanosomal activity against Trypanosoma cruzi Y luc infected in mouse assessed as inhibition of parasitemia at 25 mg/kg, po bid in 20% HP-beta-CD administered for 4 consecutive days starting on day 3 of infection measured on day 7 post infection relative to vehicle-treated control; assay type: functional, organism-based; set-up: dose 25 mg/kg; procedure, shortened: as §2
Mus musculus [14] = assay: Toxicity in mouse assessed as weight loss at 12.5 to 50 mg/kg, po bid in 20% HP-beta-CD; assay type: organism-based; set-up: dose 12.5-50 mg/kg, route oral; conditions: in vivo
Procedure, shortened: (§3)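 Mice in the four-day oral treatment study were given compound bid by gavage in 20% HPβCD or 20% Kolliphor. They were watched for weight loss, mobility problems and changes in appearance throughout dosing.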

Mus musculus [15] = assay: Toxicity in mouse assessed as mobility issues at 12.5 to 50 mg/kg, po bid in 20% HP-beta-CD; assay type: organism-based; set-up: dose 12.5-50 mg/kg, route oral; conditions: in vivo; procedure, shortened: as §3
Mus musculus [16] = assay: Toxicity in mouse assessed as change in appearance at 12.5 to 50 mg/kg, po bid in 20% HP-beta-CD; assay type: organism-based; set-up: dose 12.5-50 mg/kg, route oral; conditions: in vivo; procedure, shortened: as §3
Mus musculus [17] = assay: Toxicity in mouse assessed as weight loss at 12.5 to 50 mg/kg, po bid in 20% Kolliphor; assay type: organism-based; set-up: dose 12.5-50 mg/kg, route oral; conditions: in vivo; procedure, shortened: as §3
Mus musculus [18] = assay: Toxicity in mouse assessed as mobility issues at 12.5 to 50 mg/kg, po bid in 20% Kolliphor; assay type: organism-based; set-up: dose 12.5-50 mg/kg, route oral; conditions: in vivo; procedure, shortened: as §3
Mus musculus [19] = assay: Toxicity in mouse assessed as change in appearance at 12.5 to 50 mg/kg, po bid in 20% Kolliphor; assay type: organism-based; set-up: dose 12.5-50 mg/kg, route oral; conditions: in vivo; procedure, shortened: as §3
[20] = molecular target: Sterol 14-alpha demethylase (Trypanosoma cruzi (strain CL Brener), UniProt Q7Z1V1); assay: Binding affinity to Trypanosoma cruzi CYP51 by UV-vis titration method; conditions: read-out: Kd(app)
Trypanosoma cruzi [21] = assay: Antitrypanosomal activity against Trypanosoma cruzi Y luc infected in mouse assessed as inhibition of parasitemia at 25 mg/kg, po bid in 20% Kolliphor administered for 4 consecutive days starting on day 3 of infection measured on day 7 post infection relative to vehicle-treated control; assay type: functional; procedure, shortened: as §2
Trypanosoma cruzi [22] = assay: Antitrypanosomal activity against Trypanosoma cruzi Y luc infected in mouse assessed as inhibition of parasitemia at 50 mg/kg, po bid in 20% Kolliphor administered for 4 consecutive days starting on day 3 of infection measured on day 7 post infection relative to vehicle-treated control; assay type: functional; procedure, shortened: as §2
Liver microsome [23] = assay: Half life in human liver microsomes; assay type: ADME
Liver microsome [24] = assay: Half life in rat liver microsomes; assay type: ADME
Liver [25] = assay: Half life in mouse liver microsomes; assay type: ADME
Cytochrome P450 1A2 = molecular target: T1, Cytochrome P450 1A2 (Homo sapiens, UniProt P05177); assay: Inhibition of CYP1A2 in human liver microsomes at 1 uM; assay type: ADME
T1 sequence (P05177 whole entry): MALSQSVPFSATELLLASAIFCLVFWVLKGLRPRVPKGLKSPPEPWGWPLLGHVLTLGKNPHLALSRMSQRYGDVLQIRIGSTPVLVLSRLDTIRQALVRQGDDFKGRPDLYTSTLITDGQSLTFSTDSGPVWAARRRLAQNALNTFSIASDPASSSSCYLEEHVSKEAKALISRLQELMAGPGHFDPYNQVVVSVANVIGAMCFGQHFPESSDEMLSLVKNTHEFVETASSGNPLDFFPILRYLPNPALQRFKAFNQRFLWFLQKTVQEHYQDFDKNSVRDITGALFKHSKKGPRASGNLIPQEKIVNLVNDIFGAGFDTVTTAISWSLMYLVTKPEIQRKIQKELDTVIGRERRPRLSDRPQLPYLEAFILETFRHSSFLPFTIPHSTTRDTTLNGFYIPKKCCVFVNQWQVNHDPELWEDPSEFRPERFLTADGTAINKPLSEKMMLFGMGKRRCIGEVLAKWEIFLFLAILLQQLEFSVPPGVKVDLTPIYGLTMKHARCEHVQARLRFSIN

Cytochrome P450 2C9 = Cytochrome P450 2C9 (Homo sapiens, UniProt P11712); assay: Inhibition of CYP2C9 in human liver microsomes at 1 uM; assay type: ADME
Cytochrome P450 2D6 = Cytochrome P450 2D6 (Homo sapiens, UniProt P10635); assay: Inhibition of CYP2D6 in human liver microsomes at 1 uM; assay type: ADME
Cytochrome P450 3A4 = Cytochrome P450 3A4 (Homo sapiens, UniProt P08684); assay: Inhibition of CYP3A4 in human liver microsomes at 1 uM; assay type: ADME
Trypanosoma cruzi [26] = assay: Antitrypanosomal activity against Trypanosoma cruzi amastigotes infected in mouse C2C12 cells after 72 hrs by DAPI staining method; assay type: functional, organism-based; conditions: C2C12, 72 h
C2C12 = assay: Cytotoxicity against mouse C2C12 cells up to 10 uM; assay type: cell-based
Procedure, shortened: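 Mouse C2C12 myoblasts infected with T. cruzi CA-I/72, then exposed at 24 h postinfection to compound at 10 μM down to 5 pM in 5-fold steps for 72 h at 37 °C. Cells fixed in paraformaldehyde, stained with DAPI and scored by automated imaging. Triplicate wells; uninfected and infected untreated wells as controls.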

[27] = Half life in mouse at 50 mg/kg, po in 20% Kolliphor; assay type: ADME, organism-based; set-up: dose 50 mg/kg, route oral; conditions: in vivo
Procedure, shortened: (§4)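 Female Swiss Webster mice, 8 weeks old, given one oral gavage dose of 50 mg/kg as a 10 mg/mL preparation in the named vehicle (20% HPβCD suspension or 20% Kolliphor). Plasma sampled at about 0.25, 0.5, 1, 2, 4, 6, 8, 12 and 24 h, n = 3 per time point. Protein precipitated with 5 volumes acetonitrile, filtered, then LC-MS/MS. Values are averages of three mice.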

[28] = Half life in mouse at 50 mg/kg, po in 20% HP-beta-CD; assay type: ADME, organism-based; set-up: dose 50 mg/kg, route oral; conditions: in vivo; procedure, shortened: as §4
[29] = Tmax in mouse at 50 mg/kg, po in 20% Kolliphor; assay type: ADME, organism-based; set-up: dose 50 mg/kg, route oral; conditions: in vivo; procedure, shortened: as §4
[30] = Tmax in mouse at 50 mg/kg, po in 20% HP-beta-CD; assay type: ADME, organism-based; set-up: dose 50 mg/kg, route oral; conditions: in vivo; procedure, shortened: as §4
[31] = Cmax in mouse at 50 mg/kg, po in 20% Kolliphor; assay type: ADME, organism-based; set-up: dose 50 mg/kg, route oral; conditions: in vivo; procedure, shortened: as §4
[32] = Cmax in mouse at 50 mg/kg, po in 20% HP-beta-CD; assay type: ADME, organism-based; set-up: dose 50 mg/kg, route oral; conditions: in vivo; procedure, shortened: as §4
[33] = AUClast in mouse at 50 mg/kg, po in 20% Kolliphor; assay type: ADME, organism-based; set-up: time 0 - last, dose 50 mg/kg, route oral; conditions: plasma; procedure, shortened: as §4
Mus musculus [34] = assay: AUClast in mouse at 50 mg/kg, po in 20% HP-beta-CD; assay type: ADME, organism-based, Plasma; set-up: time 0 - last, dose 50 mg/kg, route oral; conditions: in vivo; procedure, shortened: as §4
[35] = Clearance in mouse at 50 mg/kg, po in 20% Kolliphor; assay type: ADME, organism-based; set-up: dose 50 mg/kg, route oral; conditions: in vivo; procedure, shortened: as §4
Intestine [36] = assay: Drug uptake in mouse intestine at 50 mg/kg, po in 20% Kolliphor measured at 8 hrs post dose; assay type: ADME, organism-based; set-up: dose 50 mg/kg, route oral; conditions: in vivo; procedure, shortened: as §1

Chain of Cytochrome P450 2D6 (P10635 whole entry): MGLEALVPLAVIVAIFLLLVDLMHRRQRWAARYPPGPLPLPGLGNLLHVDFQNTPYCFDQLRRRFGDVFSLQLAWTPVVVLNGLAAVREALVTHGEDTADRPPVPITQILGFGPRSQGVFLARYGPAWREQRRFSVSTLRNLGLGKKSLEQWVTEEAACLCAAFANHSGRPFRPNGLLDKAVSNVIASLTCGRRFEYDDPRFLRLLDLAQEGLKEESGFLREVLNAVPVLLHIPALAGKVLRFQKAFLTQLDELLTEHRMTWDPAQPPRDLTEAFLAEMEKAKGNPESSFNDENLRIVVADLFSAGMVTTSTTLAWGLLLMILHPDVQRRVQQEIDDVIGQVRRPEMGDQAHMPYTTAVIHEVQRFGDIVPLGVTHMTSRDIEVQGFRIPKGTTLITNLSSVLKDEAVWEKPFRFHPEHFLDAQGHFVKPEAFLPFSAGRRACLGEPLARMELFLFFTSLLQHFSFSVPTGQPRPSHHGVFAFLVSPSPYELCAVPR
Chain of Cytochrome P450 2C9 (P11712 whole entry): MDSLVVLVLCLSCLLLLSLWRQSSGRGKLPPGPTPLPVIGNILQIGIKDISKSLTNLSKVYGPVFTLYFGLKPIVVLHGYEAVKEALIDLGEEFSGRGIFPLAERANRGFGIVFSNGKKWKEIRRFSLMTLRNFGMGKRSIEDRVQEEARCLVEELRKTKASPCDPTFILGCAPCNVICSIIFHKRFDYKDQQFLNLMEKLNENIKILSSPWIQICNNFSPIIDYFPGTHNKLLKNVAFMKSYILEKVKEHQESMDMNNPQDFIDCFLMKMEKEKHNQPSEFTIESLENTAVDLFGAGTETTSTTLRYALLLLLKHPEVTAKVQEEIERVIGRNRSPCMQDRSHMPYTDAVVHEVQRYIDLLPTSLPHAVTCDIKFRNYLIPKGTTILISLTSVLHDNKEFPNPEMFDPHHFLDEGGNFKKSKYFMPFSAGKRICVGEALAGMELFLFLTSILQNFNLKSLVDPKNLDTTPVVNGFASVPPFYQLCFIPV
Chain of Sterol 14-alpha demethylase (Q7Z1V1 whole entry): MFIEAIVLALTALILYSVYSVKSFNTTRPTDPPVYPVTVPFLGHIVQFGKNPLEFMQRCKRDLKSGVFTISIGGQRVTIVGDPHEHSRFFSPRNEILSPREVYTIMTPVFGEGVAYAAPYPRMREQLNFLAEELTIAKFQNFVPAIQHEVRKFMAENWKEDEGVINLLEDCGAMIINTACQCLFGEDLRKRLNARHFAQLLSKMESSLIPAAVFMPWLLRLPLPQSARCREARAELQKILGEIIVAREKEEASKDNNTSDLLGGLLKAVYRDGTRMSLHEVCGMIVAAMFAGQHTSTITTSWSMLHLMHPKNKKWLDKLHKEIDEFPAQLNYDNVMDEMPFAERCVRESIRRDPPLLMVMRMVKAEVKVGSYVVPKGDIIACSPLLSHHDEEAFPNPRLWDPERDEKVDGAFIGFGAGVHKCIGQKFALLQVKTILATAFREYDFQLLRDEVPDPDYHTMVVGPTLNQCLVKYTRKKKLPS
Chain of Cytochrome P450 3A4 (P08684 whole entry): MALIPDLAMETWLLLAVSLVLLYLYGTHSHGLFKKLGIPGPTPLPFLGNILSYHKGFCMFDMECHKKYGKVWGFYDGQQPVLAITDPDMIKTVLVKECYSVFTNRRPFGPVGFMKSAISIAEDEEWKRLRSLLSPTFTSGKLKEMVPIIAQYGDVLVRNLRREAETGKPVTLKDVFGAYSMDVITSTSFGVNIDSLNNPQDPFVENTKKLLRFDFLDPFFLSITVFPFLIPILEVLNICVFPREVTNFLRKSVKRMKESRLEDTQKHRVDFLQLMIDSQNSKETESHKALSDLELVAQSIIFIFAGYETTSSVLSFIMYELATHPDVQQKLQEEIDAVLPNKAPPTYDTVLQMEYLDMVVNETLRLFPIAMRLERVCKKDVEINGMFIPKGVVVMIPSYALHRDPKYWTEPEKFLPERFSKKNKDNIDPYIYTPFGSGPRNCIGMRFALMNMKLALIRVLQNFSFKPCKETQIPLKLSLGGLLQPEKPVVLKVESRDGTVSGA

Drug uptake (Intestine [1]): Active | Drug uptake (Liver [2]): Active | Drug uptake (Lung [3]): Active | Drug uptake (Heart [4]): Active | Drug uptake [5]: Active | Drug uptake [6]: Active | Drug uptake (Liver [7]): Active | Drug uptake (Lung [8]): Active | Drug uptake (Heart [9]): Active | Drug uptake [10]: Active | Drug uptake [11]: Active | pKd [20]: 7.92 | t1/2 (Liver microsome [23]): 0.417 h | t1/2 (Liver microsome [24]): 0.3 h | t1/2 (Liver [25]): 0.817 h | inhibition (INH) (Cytochrome P450 1A2): -5% | inhibition (INH) (Cytochrome P450 2C9): 90% | inhibition (INH) (Cytochrome P450 2D6): 21% | inhibition (INH) (Cytochrome P450 3A4): 27% | pEC50 (Trypanosoma cruzi [26]): 7.68 | half-life [27]: 3.76 h | half-life [28]: 4.87 h | Tmax [29]: 2.33 h | Tmax [30]: 2 h | Cmax [31]: 13.6 µM | Cmax [32]: 1.02 µM | AUC(0-t) [33]: 106 µM·h | AUClast (Mus musculus [34]): 4.55 µM·h | CL/F [35]: 14.1 mL/min/kg | Drug uptake (Intestine [36]): Active
Compound: O=C(N[C@H](Cc1c[nH]c2ccccc12)C(=O)Nc1ccncc1)c1ccc(-c2cc(C(F)(F)F)ccc2F)cc1F
inhibition (Trypanosoma cruzi [12]): Active | inhibition (Trypanosoma cruzi [13]): Active | Activity (Mus musculus [14]): Non-toxic | Activity (Mus musculus [15]): Non-toxic | Activity (Mus musculus [16]): Non-toxic | Activity (Mus musculus [17]): Non-toxic | Activity (Mus musculus [18]): Non-toxic | Activity (Mus musculus [19]): Non-toxic | inhibition in vivo at 25 mg/kg (Trypanosoma cruzi [21]): 63.3% | inhibition in vivo at 50 mg/kg (Trypanosoma cruzi [22]): 91.3% | Activity (C2C12): Non-toxic
